According to ChEMBL document CHEMBL1157696, “New oxapolycyclic cage amines with NMDA receptor antagonist and trypanocidal activities” (Bioorg Med Chem, 2010):
The source made the active and inactive calls. No cut-off for these calls is given here.

What was measured:
Trypanosoma brucei [1] = experiment: Trypanocidal activity against Trypanosoma brucei 427 bloodstream form assessed as decrease in cell density at 5 ug/mL after 48 hrs by hemocytometry; format: functional, organism-based
Glutamate NMDA receptor [2] = experiment: Antagonist activity at NMDA receptor in rat cerebellar granule neurons assessed as inhibition of NMDA-induced increase in intracellular calcium level by fluorometric assay; format: functional, cell-based
Summary of the method: (§1)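 Primary cerebellar granule neuron cultures on poly-L-lysine-coated glass coverslips, used after 7–14 days in vitro. Cells loaded with 6 µM Fura-2 AM for 45 min, then read fluorometrically in Locke-Hepes buffer at 37 °C under mild agitation. Cumulative increasing compound concentrations added after glutamate (100 µM, with 10 µM glycine) or NMDA challenge. Inhibition percentages fitted by variable-slope non-linear regression. At least three experiments on three culture batches.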

Glutamate NMDA receptor [3] = experiment: Antagonist activity at NMDA receptor in rat cerebellar granule neurons assessed as inhibition of glutamate-induced increase in intracellular calcium level by fluorometric assay; format: functional, cell-based; summary of the method: as §1
Trypanosoma brucei [4] = experiment: Trypanocidal activity against Trypanosoma brucei 427 bloodstream form assessed as decrease in cell density after 48 hrs by hemocytometry; format: functional, organism-based; conditions: Trypanosoma brucei, 427, 48 h
Summary of the method: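 Bloodstream-form T. brucei strain 427 kept at 37 °C in modified Iscove's medium, pH 7.4. Parasites grown 48 h across a range of drug concentrations, starting at 0.5 × 10⁴ cells/mL. Densities counted by hemocytometer and expressed as percent of control growth to derive IC50 and IC90. Performed in triplicate.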

Mus musculus [5] = species: Mus musculus; experiment: Inhibition of MAO in mouse cortex at 10 uM by tube luminometry
Summary of the method: (§2)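 MAO-Glo luminescent assay of non-specific MAO activity. Enzyme source was a crude mitochondrial preparation from NIH Swiss mouse cortex. Compounds tested at 10 and 50 µM.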

Mus musculus [6] = species: Mus musculus; experiment: Inhibition of MAO in mouse cortex at 50 uM by tube luminometry; summary of the method: as §2
Trypanosoma brucei [7] = experiment: Ratio of compound to amantadine activity against Trypanosoma brucei 427 bloodstream form; format: functional

## CC12CC3CC(N)(CC(C1)c1ccccc13)O2
Trypanosoma brucei [1]
  Activity: inactive
Glutamate NMDA receptor [2]
  IC50: 98 µM
Glutamate NMDA receptor [3]
  IC50: 167 µM

## c1ccc(CNC23CC4CC(CC(C2)c2ccccc24)O3)cc1
Trypanosoma brucei [1]
  Activity: inactive
Glutamate NMDA receptor [2]
  IC50: > 200 µM
Glutamate NMDA receptor [3]
  IC50: > 500 µM

## c1ccc(CCNC23CC4CC(CC(C2)c2ccccc24)O3)cc1
Trypanosoma brucei [1]
  Activity: inactive
Glutamate NMDA receptor [2]
  IC50: > 200 µM
Glutamate NMDA receptor [3]
  IC50: > 500 µM

## CNC12CC3CC(CC(C1)c1ccccc13)O2
Trypanosoma brucei [1]
  Activity: inactive
Glutamate NMDA receptor [2]
  IC50: 6 µM
Glutamate NMDA receptor [3]
  IC50: 28 µM

## CC12CC3CC(C)(C1)CC(N)(C3)C2 [MEMANTINE]
Trypanosoma brucei [4]
  IC50: 13.8 µM
  IC90: 21.4 µM

## C#CCN(CC#C)C12CC3CC(CC)(CC(C1)c1ccccc13)O2
Mus musculus [5]
  inhibition: inactive
Mus musculus [6]
  inhibition: inactive
Glutamate NMDA receptor [2]
  IC50: > 200 µM
Glutamate NMDA receptor [3]
  IC50: > 500 µM
Trypanosoma brucei [4]
  IC50: 14.6 µM
  IC90: 24.1 µM
Trypanosoma brucei [7]
  Ratio: >=10

## CN(Cc1ccccc1)C12CC3CC(CC(C1)c1ccccc13)O2
Trypanosoma brucei [1]
  Activity: inactive
Glutamate NMDA receptor [2]
  IC50: > 200 µM
Glutamate NMDA receptor [3]
  IC50: > 500 µM

## C#CCN(CC#C)C12CC3CC(CC(C1)c1ccccc13)O2
Mus musculus [5]
  inhibition: inactive
Trypanosoma brucei [1]
  Activity: inactive
Mus musculus [6]
  inhibition: inactive
Glutamate NMDA receptor [2]
  IC50: > 200 µM
Glutamate NMDA receptor [3]
  IC50: > 500 µM

## CCN(CC)C12CC3CC(C)(CC(C1)c1ccccc13)O2
Trypanosoma brucei [1]
  Activity: inactive
Glutamate NMDA receptor [2]
  IC50: 7.7 µM
Glutamate NMDA receptor [3]
  IC50: 22 µM

## CCC12CC3CC(N)(CC(C1)c1ccccc13)O2
Trypanosoma brucei [1]
  Activity: inactive
Glutamate NMDA receptor [2]
  IC50: > 200 µM
Glutamate NMDA receptor [3]
  IC50: > 500 µM

## C#CCN(C)[C@H](C)Cc1ccccc1
Mus musculus [5]
  inhibition: 85.5%

## CN(C)C12CC3CC(CC(C1)c1ccccc13)O2
Trypanosoma brucei [1]
  Activity: inactive
Glutamate NMDA receptor [2]
  IC50: 3.8 µM
Glutamate NMDA receptor [3]
  IC50: 39 µM

## CCC12CC3CC(NCc4ccccc4)(CC(C1)c1ccccc13)O2
Glutamate NMDA receptor [2]
  IC50: > 200 µM
Glutamate NMDA receptor [3]
  IC50: > 500 µM
Trypanosoma brucei [4]
  IC50: 13.9 µM
  IC90: 19.9 µM
Trypanosoma brucei [7]
  Ratio: >=10

## CN(C)C12CC3CC(C)(CC(C1)c1ccccc13)O2
Trypanosoma brucei [1]
  Activity: inactive
Glutamate NMDA receptor [2]
  IC50: 3.9 µM
Glutamate NMDA receptor [3]
  IC50: 7.7 µM

## c1ccc2c(c1)C1CC3CC2CC(N2CCCCC2)(C1)O3
Glutamate NMDA receptor [2]
  IC50: 30 µM
Glutamate NMDA receptor [3]
  IC50: 168 µM

## CC(N)C12CC3CC(CC(C3)C1)C2 (stereo not given) [RIMANTADINE]
Trypanosoma brucei [4]
  IC90: 14 µM

## C#CCNC12CC3CC(CC(C1)c1ccccc13)O2
Mus musculus [5]
  inhibition: inactive
Trypanosoma brucei [1]
  Activity: inactive
Mus musculus [6]
  inhibition: inactive
Glutamate NMDA receptor [2]
  IC50: 34 µM
Glutamate NMDA receptor [3]
  IC50: 115 µM

## NC12CC3CC(CC(C1)c1ccccc13)O2
Trypanosoma brucei [1]
  Activity: inactive
Glutamate NMDA receptor [2]
  IC50: 35 µM
Glutamate NMDA receptor [3]
  IC50: 408 µM

## c1ccc(CN(Cc2ccccc2)C23CC4CC(CC(C2)c2ccccc24)O3)cc1
Trypanosoma brucei [1]
  Activity: inactive
Glutamate NMDA receptor [2]
  IC50: > 200 µM
Glutamate NMDA receptor [3]
  IC50: > 500 µM

## C#CCNC12CC3CC(CC)(CC(C1)c1ccccc13)O2
Mus musculus [5]
  inhibition: inactive
Mus musculus [6]
  inhibition: inactive
Glutamate NMDA receptor [2]
  IC50: > 200 µM
Glutamate NMDA receptor [3]
  IC50: > 500 µM
Trypanosoma brucei [4]
  IC50: 15.2 µM
  IC90: 25.6 µM
Trypanosoma brucei [7]
  Ratio: >=10

## NC(=O)CNC12CC3CC(CC(C1)c1ccccc13)O2
Mus musculus [5]
  inhibition: inactive
Trypanosoma brucei [1]
  Activity: inactive
Mus musculus [6]
  inhibition: inactive
Glutamate NMDA receptor [2]
  IC50: > 200 µM
Glutamate NMDA receptor [3]
  IC50: > 500 µM

## CCN(CC)C12CC3CC(CC(C1)c1ccccc13)O2
Glutamate NMDA receptor [2]
  IC50: 14 µM
Glutamate NMDA receptor [3]
  IC50: 96 µM
